Compound activity: PubChem, several laboratories
Rows were chosen to be rich in hits. Some 2.3% of all compounds tested hit in one or more screens of this group.
PAX8 reporter = inhibitors of PAX8-driven TPO luciferase reporter, primary screen, RMG-I cells, single concentration | SteadyGlo, 24 h | inhibition, % at 12.6 µM | 360,000 compounds, 1.2% hits;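 active = mean replicate inhibition at least 60% with every replicate also reaching 60%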;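 also: luciferase light reporting Pax8 driven TPO promoter activity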
PfHsp90 set2 = growth inhibition of PfHsp90-expressing yeast, primary screen, antimalarial PfHsp90 inhibitor project, S. cerevisiae, BacTiter-Glo luminescence, single point, set 2; 310,000 compounds, 0.32% hits; AID 504621, 2011; BacTiter-Glo ATP, 48 h; yeast lacking PDR1 and PDR3 efflux regulators; inhibition, % at 9.4 µM;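 active = every replicate shows inhibition above about 80%, whatever the replicate mean, limit read from the data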
Rtt109 HAT inh = inhibitors of C. albicans Rtt109/Vps75 HAT, primary screen, biochemical, ThioGlo CoA-SH fluorescence, plate reader | Histone acetyltransferase RTT109 (Candida albicans (strain SC5314 / ATCC MYA-2876)), … | purified Rtt109/Vps75, 4 h | inhibition, % at 34.9 µM | 330,000 compounds, 0.16% hits;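 active = inhibition of at least 50% in every replicate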
Target sequence (Q5AAJ8 whole entry, looked up): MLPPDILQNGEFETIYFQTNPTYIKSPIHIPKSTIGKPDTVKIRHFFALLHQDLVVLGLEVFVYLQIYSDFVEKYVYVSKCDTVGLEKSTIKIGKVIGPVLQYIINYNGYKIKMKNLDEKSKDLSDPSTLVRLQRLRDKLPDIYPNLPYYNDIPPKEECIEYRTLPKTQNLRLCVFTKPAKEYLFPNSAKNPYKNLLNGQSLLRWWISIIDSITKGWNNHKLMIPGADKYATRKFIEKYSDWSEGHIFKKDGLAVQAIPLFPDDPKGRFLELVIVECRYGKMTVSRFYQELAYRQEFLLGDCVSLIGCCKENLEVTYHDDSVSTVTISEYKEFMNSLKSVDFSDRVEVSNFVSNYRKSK
N-glyco inh = increase of ERlucT glycosylation luciferase signal, primary screen, N-linked glycosylation inhibitor project, D54 ERlucT cells, luminescence, set 2; reporter increase, % at 12.5 µM; D54 ERlucT glycosylation luciferase reporter, 24 h; percent of 100 nM tunicamycin response; AID 588692, 2011; 360,000 compounds, 0.23% hits;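 active = mean luciferase reporter signal, scaled so untreated is 0 and the glycosylation-blocking control 100, at or above a set limit in every replicate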;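 also: luciferase carries N-glycosylation sites so blocking glycosylation raises the light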
Arrestin-AP2 inh = inhibitors of beta-arrestin/AP2 binding, primary screen, biochemical, GPCR trafficking, flow cytometry. beta-arrestin 1 C-terminal peptide binding to AP2 beta2-adaptin appendage (human). FITC-arrestin peptide / GST-AP2 beads; AP2 beta2 appendage carries R879A mutation. inhibition, % at 10 µM. 340,000 compounds, 0.31% hits. AID 504490, 2011;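 active = inhibition above a set limit, near 3 SD of compounds lacking own fluorescence, cut at about 54% in these data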
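test system = AP2 appendage R879A on GSH beads | buffer or medium = PBS plus Tween 20 (0.05%) and BSA (0.1%) | incubation = 12 min plus 1 h, RT | detection = bead flow cytometry, FITC channel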
HIV Env fusion = inhibitors of HIV-1 Env-driven cell-cell fusion, primary screen, HeLa-JRFL effector, CEM21 target cells, luciferase; 360,000 compounds, 1.1% hits; inhibition, % at 12.3 µM;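 active = mean replicate inhibition score of at least 50 and every replicate individually at or above 50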
A number is an active result; – = inactive; ? = inconclusive; · = not tested or not shown.

SMILES	PAX8 reporter	PfHsp90 set2	Rtt109 HAT inh	N-glyco inh	Arrestin-AP2 inh	HIV Env fusion
O=C(Nc1cccc(F)c1)N1CCCCN2[C@H](CO)[C@@H](c3ccc(-c4ccccc4F)cc3)[C@H]2C1	94	·	·	·	·	·
COc1ccc(NC(=O)N(C)C[C@@H]2Oc3ccc(NS(=O)(=O)c4cccs4)cc3CC(=O)N([C@@H](C)CO)C[C@H]2C)cc1	–	·	·	·	·	–
Cc1ccc(S(=O)(=O)Nc2ccc3c(c2)C(=O)N([C@@H](C)CO)C[C@H](C)[C@H](CN(C)S(=O)(=O)c2ccc(F)cc2)O3)cc1	·	·	·	·	·	–
C[C@@H]1CN([C@H](C)CO)C(=O)c2cccc(N(C)C)c2O[C@@H]1CN(C)Cc1ccccc1	–	·	·	·	·	–
O=C(Nc1ccc(C(F)(F)F)cc1)Nc1ccc2c(c1)[C@@H]1C[C@@H](CC(=O)N3CCc4ccccc4C3)O[C@H](CO)[C@@H]1O2	76	·	·	·	·	–
O=C(C[C@H]1C[C@H]2c3cc(NC(=O)Nc4ccc(C(F)(F)F)cc4)ccc3O[C@H]2[C@@H](CO)O1)NCc1ccc(Cl)cc1	–	·	·	·	·	–
CCC(C)NC(=O)CN1C(=O)C(CC)Sc2ccccc21 (stereo not drawn)	–	–	–	–	–	–
O=C(Nc1c2c(nn1-c1ccc(F)cc1)CS(=O)C2)c1ccco1 (stereo not drawn)	–	–	–	–	–	–
Cc1ccccc1/C=N/NC(=O)Cn1nnc(N)n1	65.5	–	–	–	–	·
C[C@H]1CN([C@@H](C)CO)C(=O)c2cc(C#Cc3cccnc3)cnc2O[C@H]1CN(C)Cc1ccccc1	·	·	·	·	·	–
N#Cc1cccc(-c2ccc([C@@H]3[C@H](CO)N4CCCCN(C(=O)Nc5cccc(F)c5)C[C@@H]34)cc2)c1	–	·	·	·	·	·
CC(=O)N(Cc1ccc(F)cc1)C1=C(NCCc2ccccc2)C(=O)c2ccccc2C1=O	105	–	–	–	–	84
COc1ccc(S(=O)(=O)Nc2ccc3c(c2)CC(=O)N([C@H](C)CO)C[C@@H](C)[C@@H](CN(C)Cc2ccc(Cl)c(Cl)c2)O3)cc1	–	·	·	·	·	–
Cc1c(C(=O)N/N=C/c2ccccc2)[nH]c2ccc(Cl)cc12	–	–	–	–	–	–
C[C@@H]1CN([C@H](C)CO)C(=O)Cc2cc(NC(=O)Cn3cnnn3)ccc2O[C@@H]1CN(C)C(=O)Nc1ccc(C(F)(F)F)cc1	·	·	·	·	·	–
CN(C)c1nc(OCCNC(=O)COc2ccc(Cl)cc2Cl)nc(N(C)C)n1	–	·	–	–	–	44
O=C(C[C@H]1C[C@@H]2c3cc(NC(=O)Nc4ccc(C(F)(F)F)cc4)ccc3O[C@@H]2[C@@H](CO)O1)NCc1ccc2c(c1)OCO2	65	·	·	·	·	–
Oc1c(CN2CCCCC2)cc(COCc2ccccc2)c2cccnc12	64	–	–	–	–	–
c1ccc2c(c1)OCC(c1csc3ncnc(N4CCOCC4)c13)O2 (stereo not drawn)	·	·	–	–	–	70
Cc1ccc(S(=O)(=O)c2nc(-c3ccccc3)oc2N2CCC(C(N)=O)CC2)cc1	–	–	56.5	–	–	–
CNC(=O)C[C@H]1CC[C@@H]2[C@@H](COc3ccc(NC(=O)Nc4cccc(F)c4)cc3C(=O)N2C)O1	–	·	·	·	·	–
COc1ccccc1-c1ccc2c(c1)C(C)(Cc1ccc(OC(F)(F)F)cc1)C(=O)N2 (stereo not drawn)	–	·	·	–	·	?
CCC(=O)N(C1=C(NC)C(=O)c2ccccc2C1=O)C(C)C	74	–	–	–	–	–
C[C@@H]1CCCCO[C@H](CN(C)C(=O)CCC(F)(F)F)[C@@H](C)CN([C@H](C)CO)C(=O)c2cc(NS(=O)(=O)c3ccc(F)cc3)ccc2O1	–	·	·	·	·	–
